In ChEMBL document CHEMBL1124568, “2,4-Diamino-5-benzylpyrimidines as antibacterial agents. 13. Some alkenyl derivatives with high in vitro activity against anaerobic organisms” (J Med Chem, 1989):
Converted amounts (≈) assume the structure as drawn.

Tests used:
[1] = target: T1, Dihydrofolate reductase (Rattus norvegicus, UniProt Q920D2); assay: In vitro inhibition of rat liver dihydrofolate reductase.; settings: read-out: I50
T1 sequence (Q920D2 whole entry): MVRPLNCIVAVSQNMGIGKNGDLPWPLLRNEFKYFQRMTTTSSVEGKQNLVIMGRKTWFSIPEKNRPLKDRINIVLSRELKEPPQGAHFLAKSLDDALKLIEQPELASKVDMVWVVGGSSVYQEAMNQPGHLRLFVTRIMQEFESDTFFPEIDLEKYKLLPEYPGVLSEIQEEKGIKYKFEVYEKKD

[2] = target: Bifunctional dihydrofolate reductase-thymidylate synthase (Plasmodium berghei str. ANKA, UniProt Q27713); assay: In vitro inhibition of dihydrofolate reductase of Plasmodium berghei; settings: read-out: I50
Bifunctional dihydrofolate reductase-thymidylate synthase, sequence (Q27713 whole entry): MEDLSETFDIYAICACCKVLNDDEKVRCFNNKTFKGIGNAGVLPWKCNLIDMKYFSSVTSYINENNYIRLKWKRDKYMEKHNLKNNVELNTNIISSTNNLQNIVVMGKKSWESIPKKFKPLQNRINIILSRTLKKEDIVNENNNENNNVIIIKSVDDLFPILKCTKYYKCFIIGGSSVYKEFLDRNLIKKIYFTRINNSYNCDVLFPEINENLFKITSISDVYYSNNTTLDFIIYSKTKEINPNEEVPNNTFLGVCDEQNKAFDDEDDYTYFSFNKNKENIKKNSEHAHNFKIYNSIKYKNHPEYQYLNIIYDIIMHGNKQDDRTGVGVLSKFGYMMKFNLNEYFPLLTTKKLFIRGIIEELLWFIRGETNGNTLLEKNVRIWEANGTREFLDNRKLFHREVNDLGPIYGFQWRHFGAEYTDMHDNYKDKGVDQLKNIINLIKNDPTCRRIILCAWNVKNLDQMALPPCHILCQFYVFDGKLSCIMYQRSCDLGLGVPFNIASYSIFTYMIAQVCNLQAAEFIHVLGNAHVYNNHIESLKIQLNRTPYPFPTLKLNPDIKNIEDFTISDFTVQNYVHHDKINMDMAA

[3] = tested on: Klebsiella aerogenes; assay: Ratio of antibacterial (Enterobacter aerogenes, 2201/86) activities of compound and trimethoprim; type: functional
In short: (§1)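 Each MIC is divided by the MIC of trimethoprim run alongside. Serial dilutions were normally 0.1, 0.3, 1, 3, 10, etc., and occasionally 1, 5 and 10. For E. coli the value is the average over six strains.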

[4] = tested on: Klebsiella pneumoniae; assay: Ratio of antibacterial (Klebsiella pneumoniae CN3632) activities of compound and trimethoprim; type: functional; in short: as §1
[5] = tested on: Proteus vulgaris; assay: Ratio of antibacterial (Proteus vulgaris CN329) activities of compound and trimethoprim; type: functional; in short: as §1
[6] = tested on: Shigella dysenteriae; assay: (§2) Ratio of antibacterial (Shigella dysentariae CN513) activities of compound and trimethoprim; type: functional
[7] = tested on: Staphylococcus aureus; assay: Ratio of antibacterial (Staphylococcus aureus CN491) activities of compound and trimethoprim; type: functional; in short: as §1
[8] = tested on: Salmonella; assay: Ratio of antibacterial (Salmonella typhi CN512) activities of compound and trimethoprim; type: functional, salmonella typhosa
[9] = tested on: Escherichia coli; assay: Ratio of antibacterial (Escherichia coli CN314) activities of compound and trimethoprim; type: functional
[10] = target: T2, Dihydrofolate reductase (Escherichia coli, UniProt P0ABQ4); assay: In vitro inhibition of dihydrofolate reductase of Escherichia coli; settings: read-out: I50
T2 sequence (P0ABQ4 whole entry): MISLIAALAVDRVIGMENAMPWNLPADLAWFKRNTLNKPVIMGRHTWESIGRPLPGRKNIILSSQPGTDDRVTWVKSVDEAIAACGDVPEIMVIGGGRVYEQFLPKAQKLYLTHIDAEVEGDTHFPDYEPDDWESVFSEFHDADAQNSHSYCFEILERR
In short: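 The E. coli DHFR assay contained 1 nM enzyme, with the lower limit for I50 arbitrarily set at 2 nM. I50 was estimated from plots of % inhibition of steady-state velocity vs log inhibitor concentration.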

[11] = tested on: Streptococcus pyogenes; assay: Ratio of antibacterial (Streptococcus pyogenes CN10) activities of compound and trimethoprim
[12] = Half-life in dogs Plasma; type: ADME, organism-based, Canis lupus familiaris; settings: dog
In short: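 Two fasted (18 h) male beagles received 5 mg/kg […] (free base), co-dosed with 5 mg/kg trimethoprim in propylene glycol. Jugular plasma was sampled from 0.17 to 24 h. Drug was extracted, separated by TLC and read by fluorescence densitometry. t1/2 came from least-squares linear regression of the postabsorption segment of the plasma curve.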

[13] = tested on: Phocaeicola vulgatus; assay: Ratio of antibacterial (Bacteroides vulgatus) activities compared to that of trimethoprim and metronidazole; type: functional
[14] = tested on: Bacteroides thetaiotaomicron; assay: Ratio of antibacterial (Bacteroides thetaiotaomicron) activities compared to that of trimethoprim and metronidazole; type: functional
[15] = tested on: Clostridioides difficile; assay: Ratio of antibacterial (Clostridium difficile) activities compared to that of trimethoprim and metronidazole; type: functional
[16] = tested on: Clostridium perfringens; assay: Ratio of antibacterial (Clostridium perfringens) activities compared to that of trimethoprim and metronidazole; type: functional
[17] = tested on: Escherichia coli; assay: Antibacterial (Escherichia coli) activity compared to trimethoprim.; type: functional; in short: as §1
[18] = tested on: Fusobacterium nucleatum; assay: Ratio of antibacterial (Fusobacterium nucleatum) activities compared to that of trimethoprim and metronidazole; type: functional
[19] = tested on: Klebsiella pneumoniae; assay: Antibacterial (Klebsiella pneumoniae CN3632) activity compared to trimethoprim.; type: functional; in short: as §1
[20] = tested on: Pasteurella multocida; assay: Antibacterial (Pasteurella multocides ATCC 6587) activity compared to trimethoprim.; type: functional; in short: as §1
[21] = tested on: Proteus vulgaris; assay: Antibacterial (Proteus vulgaris CN329) activity compared to trimethoprim.; type: functional; in short: as §1
[22] = Antibacterial (Salmonella typhi CN512) activity compared to trimethoprim.; type: functional, salmonella typhosa
[23] = tested on: Shigella dysenteriae; assay: as §2
[24] = tested on: Streptococcus pyogenes; assay: Antibacterial ([…] CN10) activity compared to trimethoprim.; type: functional; in short: as §1
[25] = tested on: Staphylococcus aureus; assay: Antibacterial (Staphylococcus aureus CN491) activity compared to trimethoprim.; type: functional; in short: as §1
[26] = tested on: Klebsiella aerogenes; assay: Antibacterial (Enterobacter aerogenes 2201/86) activity compared to trimethoprim.; type: functional; in short: as §1
[27] = target: T2, Dihydrofolate reductase; assay: Antibacterial activity against Escherichia coli DHFR
In short: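 E. coli DHFR assay with 1 nM enzyme. I50 is the inhibitor concentration that halves the standard-assay velocity. […] Apparent Ki for some inhibitors was obtained by the Henderson method.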

[28] = tested on: Mycolicibacterium smegmatis; assay: Antibacterial (Mycobacterium smegmatis S3254) activity compared to trimethoprim.; type: functional; in short: as §1
[29] = tested on: Shigella flexneri; assay: Antibacterial (Shigella flexneri CN6007) activity compared to trimethoprim.; type: functional; in short: as §1
[30] = tested on: Serratia marcescens; assay: Antibacterial (Serratia marcescens CN2398) activity compared to trimethoprim.; type: functional; in short: as §1
[31] = target: Dihydrofolate reductase (Staphylococcus aureus, UniProt P0A017); assay: Antibacterial activity against Staphylococcus aureus DHFR
Dihydrofolate reductase (Staphylococcus aureus, UniProt P0A017), sequence (P0A017 whole entry): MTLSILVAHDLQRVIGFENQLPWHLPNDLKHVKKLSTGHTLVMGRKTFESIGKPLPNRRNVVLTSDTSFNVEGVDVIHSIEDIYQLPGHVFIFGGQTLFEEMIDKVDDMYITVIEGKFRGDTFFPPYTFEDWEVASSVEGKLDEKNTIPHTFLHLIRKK
In short: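 S. aureus (strain S8862) DHFR was partially purified by ammonium sulfate fractionation and gel filtration. The assay used 0.1 M imidazole chloride pH 6.4, 12 mM mercaptoethanol, 60 µM NADPH and 45 µM dihydrofolate at 30 °C, read at 340 nm. Enzyme, NADPH and inhibitor were preincubated 2 min before dihydrofolate was added. I50 came from % inhibition vs log[inhibitor] plots of steady-state velocities.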

Structure (SMILES)	IC50 [1]	IC50 [2]	MIC [3]	MIC [4]	MIC [5]	MIC [6]	MIC [7]	MIC [8]	MIC [9]	IC50 [10]	MIC [11]	MIC [13]	MIC [14]	MIC [15]	MIC [16]	MIC [17]	MIC [18]	MIC [19]	MIC [20]	MIC [21]	further results
CCCc1cc(Cc2cnc(N)nc2N)cc2c1OC(C)C2C (stereo unspecified)	2.04 µM	0.012 µM	30 µg/mL	100 µg/mL	100 µg/mL	100 µg/mL	1 µg/mL	100 µg/mL	30 µg/mL	0.013 µM	1 µg/mL	–	–	–	–	–	–	–	–	–	–
COc1cc(Cc2cnc(N)nc2N)cc(OC)c1OC [TRIMETHOPRIM]	–	–	–	–	–	–	–	–	–	–	–	6.2 µg/mL	12.5 µg/mL	> 25 µg/mL	> 25 µg/mL	1 µg/mL (≈ 3.44 µM)	0.8 µg/mL	1 µg/mL (≈ 3.44 µM)	1 µg/mL (≈ 3.44 µM)	1 µg/mL (≈ 3.44 µM)	half-life [12]: 3.44 h; MIC [22]: 1 µg/mL (≈ 3.44 µM); MIC [23]: 1 µg/mL; MIC [24]: 1 µg/mL (≈ 3.44 µM); MIC [25]: 1 µg/mL (≈ 3.44 µM); MIC [26]: 1 µg/mL (≈ 3.44 µM)
CCCc1cc(Cc2cnc(N)nc2N)cc2c1OC(C)C2 (stereo unspecified)	6.25 µM	0.093 µM	100 µg/mL	100 µg/mL	30 µg/mL	30 µg/mL	1 µg/mL	100 µg/mL	30 µg/mL	0.021 µM	1 µg/mL	–	–	–	–	–	–	–	–	–	–
CCCc1cc(Cc2cnc(N)nc2N)cc2c1OC(C)(C)C2	9.9 µM	0.24 µM	100 µg/mL	100 µg/mL	100 µg/mL	300 µg/mL	3 µg/mL	300 µg/mL	100 µg/mL	0.28 µM	3 µg/mL	–	–	–	–	–	–	–	–	–	–
CCc1cc(Cc2cnc(N)nc2N)cc2c1OC(C)C2 (stereo unspecified)	11 µM	0.1 µM	30 µg/mL	30 µg/mL	30 µg/mL	30 µg/mL	1 µg/mL	30 µg/mL	30 µg/mL	0.019 µM	1 µg/mL	–	–	–	–	–	–	–	–	–	–
CCCc1cc(Cc2cnc(N)nc2N)cc(CCC)c1O	–	–	–	–	–	–	–	–	–	–	–	–	–	–	–	–	–	–	–	–	Ki [27]: 0.0017 µM
C=CCc1cc(Cc2cnc(N)nc2N)cc(CCC)c1OC	15 µM	–	–	–	–	–	–	–	–	–	–	0.2 µg/mL	0.1 µg/mL	25 µg/mL	12.5 µg/mL	38 µg/mL (≈ 122 µM)	0.8 µg/mL	100 µg/mL (≈ 320 µM)	10 µg/mL (≈ 32 µM)	> 50 µg/mL	MIC [28]: 0.5 µg/mL (≈ 1.6 µM); MIC [22]: 100 µg/mL (≈ 320 µM); MIC [29]: 100 µg/mL (≈ 320 µM); MIC [30]: > 10 µg/mL; MIC [24]: 2 µg/mL (≈ 6.4 µM); MIC [25]: 1 µg/mL (≈ 3.2 µM); MIC [26]: 100 µg/mL (≈ 320 µM); Ki [27]: 0.0016 µM
C=CCc1cc(Cc2cnc(N)nc2N)cc(CC=C)c1OC	18 µM	–	–	–	–	–	–	–	–	–	–	0.2 µg/mL	0.2 µg/mL	> 25 µg/mL	25 µg/mL	72 µg/mL (≈ 232 µM)	0.8 µg/mL	> 10 µg/mL	20 µg/mL (≈ 64.4 µM)	100 µg/mL (≈ 322 µM)	Ki [31]: 0.0021 µM; MIC [28]: 10 µg/mL (≈ 32.2 µM); MIC [22]: 100 µg/mL (≈ 322 µM); MIC [29]: 100 µg/mL (≈ 322 µM); MIC [30]: > 10 µg/mL; MIC [24]: 1 µg/mL (≈ 3.22 µM); MIC [25]: 5 µg/mL (≈ 16.1 µM); MIC [26]: 100 µg/mL (≈ 322 µM)
